# Assay results from ChEMBL document CHEMBL5260822, “Structure-based design and synthesis of 2,4-diaminopyrimidines as EGFR L858R/T790M selective inhibitors for NSCLC” (Eur J Med Chem, 2017).
# Calls of active or inactive are those of the source. No cut-off for these calls is given here.
# How the values were obtained:
# [1] = Volume of distribution at steady state in Sprague-Dawley rat at 1 mg/kg, iv and measured after 24 hrs by LC-MS/MS analysis; type: ADME, organism-based; conditions: in vivo, read-out: Vdss
# [2] = target: Tyrosine-protein kinase JAK2 (Homo sapiens) (UniProt O60674); assay: Inhibition of JAK2 (unknown origin) at 1000 nM by DiscoverX KINOMEscan assay
# [3] = system: Epidermal growth factor receptor (Homo sapiens), P00533 [L858R,T790M]; assay: Inhibition of EGFR phosphorylation in EGF-stimulated human NCI-H1975 cells harboring EGFR L858R/T790M double mutant at 0.1 to 100 nM and measured after 2 hrs by Western blot analysis; type: cell-based; conditions: dose 0.1-100 nM
# Summary of the method: (§1)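 Cells treated with compound for 2 h, then stimulated with EGF for 15 min and lysed. Lysates cleared at 12,000 × g (10 min, 4 °C), protein measured by Bradford assay, and equal amounts run on 8% SDS-PAGE and blotted to nitrocellulose. Probed for p-EGFR (Y1068), EGFR, p-ERK (T202/Y204), ERK, with tubulin or GAPDH as loading controls.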
# [4] = Half life in Sprague-Dawley rat at 1 mg/kg, iv and measured after 24 hrs by LC-MS/MS analysis; type: ADME, organism-based; conditions: in vivo
# [5] = system: NCI-H1975; assay: Antitumor activity against human NCI-H1975 cells harboring EGFR L858R/T790M mutant xenografted in BALB/c nude mouse assessed as tumor growth inhibition at 15 mg/kg, po for 18 days; type: functional; conditions: NCI-H1975, 432 h, time 18 day, read-out: TGI
# Summary of the method: (§2)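 H1975 cells (1 × 10^6 in 0.1 mL PBS) injected subcutaneously into the right flank of female nude mice. At mean tumor volume of about 100 mm3 (roughly 18 days), mice randomized, n = 6 per group, and dosed once daily for 18 days against a vehicle group. Tumor volume (0.5 × L × W²) measured every 2–3 days; tumors weighed at sacrifice. Data given as mean ± SEM.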
# [6] = system: Epidermal growth factor receptor (Homo sapiens), P00533 [L858R,T790M]; conditions: NCI-H1975, dose 10.0 nM, time 2.0 hrs
# [7] = system: NCI-H1975; assay: Inhibition of Akt signalling in EGF-stimulated human NCI-H1975 cells harboring EGFR L858R/T790M double mutant assessed as […] at 0.1 to 100 nM and measured after 2 hrs by Western blot analysis; type: cell-based; conditions: dose 0.1-100 nM
# [8] = Oral bioavailability in Sprague-Dawley rat at 10 mg/kg and measured after 24 hrs by LC-MS/MS analysis; type: ADME, organism-based; conditions: in vivo
# Summary of the method: (§3)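 Male Sprague–Dawley rats (190–220 g) dosed by oral gavage at 10 mg/kg in 5% DMSO / 95% HP-β-CD aqueous solution (20%); iv reference arm at 1 mg/kg. Blood sampled at 0.25, 0.5, 1, 2, 4, 6, 8 and 24 h, centrifuged (8000 × g, 6 min), and plasma quantified by LC–MS/MS.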
# [9] = system: A-431; assay: Antiproliferative activity against human A-431 cells harboring wild type EGFR assessed as inhibition of cell proliferation incubated for 72 hrs by sulforhodamine B colorimetric assay; type: functional, cell-based; conditions: A-431, 72 h
# [10] = Clearance in Sprague-Dawley rat at 1 mg/kg, iv and measured after 24 hrs by LC-MS/MS analysis; type: ADME, organism-based; conditions: in vivo
# [11] = Toxicity in BALB/c nude mouse xenografted with human NCI-H1975 cells harboring EGFR L858R/T790M mutant assessed as body weight loss at 15 to 30 mg/kg, po for 18 days; type: organism-based; conditions: in vivo, 432 h, dose 15-30 mg/kg, time 18 day
# Summary of the method: (§4)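 Female BALB/cA nu/nu mice were given 1 × 10^6 H1975 cells in 0.1 mL PBS subcutaneously in the right flank. At an average tumour volume of 100 mm3 (about 18 days post-implantation) they were randomised, n = 6 per group. Groups received 15 or 30 mg/kg/day for 18 consecutive days or vehicle. Mice were kept at constant room temperature, 12/12-h light/dark, with standard diet and water ad lib.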
# [12] = Cmax in Sprague-Dawley rat at 10 mg/kg, po and measured after 24 hrs by LC-MS/MS analysis; type: ADME, organism-based; design: dose 10 mg/kg, time 24 hrs, route po; conditions: in vivo; summary of the method: as §3
# [13] = Toxicity in BALB/c nude mouse xenografted with human NCI-H1975 cells harboring EGFR L858R/T790M mutant assessed as morphological changes in kidney at 15 to 30 mg/kg, po for 18 days by hematoxylin and eosin staining based microscopic analysis; type: organism-based; conditions: in vivo, 432 h, dose 15-30 mg/kg, time 18 day
# Summary of the method: (§5)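 H1975 subcutaneous xenografts were grown in female BALB/cA nu/nu mice (n = 6 per group), dosed at 15 or 30 mg/kg/day for 18 days or with vehicle. At the end the mice were sacrificed. Heart, kidney and liver were harvested, processed and stained with hematoxylin and eosin for routine histological examination.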
# [14] = system: NCI-H1975; assay: Antitumor activity against human NCI-H1975 cells harboring EGFR L858R/T790M mutant xenografted in BALB/c nude mouse assessed as tumor cell proliferation at 15 to 30 mg/kg, po for 18 days by Ki-67 staining based immunohistochemical analysis; type: functional, organism-based; conditions: dose 15-30 mg/kg, time 18.0 day
# Summary of the method: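 H1975 xenograft tumors from nude mice (n = 6/group, daily dosing 18 days) were harvested, fixed in 10% formalin, paraffin-embedded and cut into 5 µm sections. Sections deparaffinized and incubated with primary anti-Ki-67 antibody at room temperature; immunoreactivity visualized with DAB.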
# [15] = target: Focal adhesion kinase 1 (Homo sapiens) (UniProt Q05397); assay: Inhibition of FAK (unknown origin) at 1000 nM by DiscoverX KINOMEscan assay
# [16] = target: Tyrosine-protein kinase BTK (Homo sapiens) (UniProt Q06187); assay: Inhibition of BTK (unknown origin) at 1000 nM by DiscoverX KINOMEscan assay
# [17] = Toxicity in BALB/c nude mouse xenografted with human NCI-H1975 cells harboring EGFR L858R/T790M mutant assessed as mortality at 15 to 30 mg/kg, po for 18 days; type: organism-based; conditions: in vivo, 432 h, dose 15-30 mg/kg, time 18 day; summary of the method: as §4
# [18] = system: NCI-H1975; assay: Inhibition of Erk signalling in EGF-stimulated human NCI-H1975 cells harboring EGFR L858R/T790M double mutant assessed as decrease in p-ERK level at 0.1 to 100 nM and measured after 2 hrs by Western blot analysis; type: cell-based; conditions: dose 0.1-100 nM; summary of the method: as §1
# [19] = target: Epidermal growth factor receptor (Homo sapiens, UniProt P00533, L858R/T790M); assay: Inhibition of EGFR L858R/T790M mutant (unknown origin) expressed in baculovirus expression system by ELISA
# [20] = AUC (0 to infinity) in Sprague-Dawley rat at 10 mg/kg, po and measured after 24 hrs by LC-MS/MS analysis; type: ADME, organism-based; design: dose 10 mg/kg, time 24 hrs, route po; conditions: in vivo; summary of the method: as §3
# [21] = target: T1, Epidermal growth factor receptor (Homo sapiens, UniProt P00533); assay: Inhibition of EGFR phosphorylation in EGF-stimulated human A-431 cells harboring wild type EGFR at 100 nM and measured after 2 hrs by Western blot analysis; type: cell-based; summary of the method: as §1
# [22] = Half life in Sprague-Dawley rat at 10 mg/kg, po and measured after 24 hrs by LC-MS/MS analysis; type: ADME, organism-based; conditions: in vivo; summary of the method: as §3
# [23] = AUC (0 to infinity) in Sprague-Dawley rat at 1 mg/kg, iv and measured after 24 hrs by LC-MS/MS analysis; type: ADME, organism-based; design: time 24 hrs, dose 1 mg/kg, route iv; conditions: in vivo
# [24] = system: NCI-H1975; assay: Antitumor activity against human NCI-H1975 cells harboring EGFR L858R/T790M mutant xenografted in BALB/c nude mouse assessed as tumor growth inhibition at 30 mg/kg, po for 18 days; type: functional; conditions: NCI-H1975, 432 h, time 18 day, read-out: TGI; summary of the method: as §2
# [25] = system: NCI-H1975; assay: Antiproliferative activity against human NCI-H1975 cells harboring EGFR L858R/T790M double mutant assessed as inhibition of cell proliferation incubated for 72 hrs by sulforhodamine B colorimetric assay; type: functional, cell-based; conditions: NCI-H1975, 72 h
# [26] = Toxicity in BALB/c nude mouse xenografted with human NCI-H1975 cells harboring EGFR L858R/T790M mutant assessed as morphological changes in heart at 15 to 30 mg/kg, po for 18 days by hematoxylin and eosin staining based microscopic analysis; type: organism-based; conditions: in vivo, 432 h, dose 15-30 mg/kg, time 18 day; summary of the method: as §5
# [27] = system: Epidermal growth factor receptor (Homo sapiens), P00533 [L858R,T790M]; assay: In vivo inhibition of EGFR in BALB/c nude mouse xenografted with human NCI-H1975 cells harboring EGFR L858R/T790M mutant assessed as decrease in phosphorylated-EGFR level at 15 to 30 mg/kg, po for 18 days by western blot analysis; type: functional, organism-based; conditions: dose 15-30 mg/kg, time 18.0 day
# [28] = target: T1, Epidermal growth factor receptor; assay: Inhibition of wild type EGFR (unknown origin) expressed in baculovirus expression system by ELISA
# [29] = target: Insulin receptor (Homo sapiens) (UniProt P06213); assay: Inhibition of INSR (unknown origin) at 1000 nM by DiscoverX KINOMEscan assay
# [30] = Cmax in Sprague-Dawley rat at 1 mg/kg, iv and measured after 24 hrs by LC-MS/MS analysis; type: ADME, organism-based; design: dose 1 mg/kg, time 24 hrs, route iv; conditions: in vivo
# [31] = Toxicity in BALB/c nude mouse xenografted with human NCI-H1975 cells harboring EGFR L858R/T790M mutant assessed as morphological changes in liver at 15 to 30 mg/kg, po for 18 days by hematoxylin and eosin staining based microscopic analysis; type: organism-based; conditions: in vivo, 432 h, dose 15-30 mg/kg, time 18 day; summary of the method: as §5
# Sequence of Epidermal growth factor receptor (Homo sapiens), P00533 [L858R,T790M] (P00533 whole entry T790M/L858R, looked up): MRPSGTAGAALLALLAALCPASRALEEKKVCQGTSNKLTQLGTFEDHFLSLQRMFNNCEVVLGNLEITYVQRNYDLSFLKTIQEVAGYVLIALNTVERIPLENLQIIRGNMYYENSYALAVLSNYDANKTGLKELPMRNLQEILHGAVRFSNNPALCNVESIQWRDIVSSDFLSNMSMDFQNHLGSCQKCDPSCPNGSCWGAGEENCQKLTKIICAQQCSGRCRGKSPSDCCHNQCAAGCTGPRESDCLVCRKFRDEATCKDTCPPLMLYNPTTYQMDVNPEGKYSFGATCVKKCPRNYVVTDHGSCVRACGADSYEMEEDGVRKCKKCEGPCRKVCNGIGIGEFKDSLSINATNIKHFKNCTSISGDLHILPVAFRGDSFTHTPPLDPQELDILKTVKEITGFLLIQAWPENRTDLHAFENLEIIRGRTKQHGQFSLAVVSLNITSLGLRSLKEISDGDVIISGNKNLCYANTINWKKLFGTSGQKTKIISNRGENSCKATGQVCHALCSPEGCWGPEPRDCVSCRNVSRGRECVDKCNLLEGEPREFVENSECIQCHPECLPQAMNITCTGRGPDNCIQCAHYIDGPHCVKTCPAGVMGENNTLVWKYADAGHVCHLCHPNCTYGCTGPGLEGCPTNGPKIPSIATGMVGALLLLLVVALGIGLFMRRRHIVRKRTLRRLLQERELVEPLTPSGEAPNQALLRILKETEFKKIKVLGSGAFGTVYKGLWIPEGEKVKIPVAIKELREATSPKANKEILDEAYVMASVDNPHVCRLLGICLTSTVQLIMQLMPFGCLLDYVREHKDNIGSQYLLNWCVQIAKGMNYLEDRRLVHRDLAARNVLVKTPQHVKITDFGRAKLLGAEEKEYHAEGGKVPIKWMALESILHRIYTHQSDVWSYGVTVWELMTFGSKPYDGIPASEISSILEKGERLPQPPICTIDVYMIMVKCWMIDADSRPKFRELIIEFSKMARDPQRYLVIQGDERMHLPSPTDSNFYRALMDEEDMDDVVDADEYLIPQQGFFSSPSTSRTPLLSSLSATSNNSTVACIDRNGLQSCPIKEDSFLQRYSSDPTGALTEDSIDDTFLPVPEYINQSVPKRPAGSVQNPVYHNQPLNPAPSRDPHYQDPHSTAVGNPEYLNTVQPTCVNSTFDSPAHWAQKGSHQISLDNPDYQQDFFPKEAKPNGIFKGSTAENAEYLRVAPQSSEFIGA
# T1 sequence (P00533 whole entry): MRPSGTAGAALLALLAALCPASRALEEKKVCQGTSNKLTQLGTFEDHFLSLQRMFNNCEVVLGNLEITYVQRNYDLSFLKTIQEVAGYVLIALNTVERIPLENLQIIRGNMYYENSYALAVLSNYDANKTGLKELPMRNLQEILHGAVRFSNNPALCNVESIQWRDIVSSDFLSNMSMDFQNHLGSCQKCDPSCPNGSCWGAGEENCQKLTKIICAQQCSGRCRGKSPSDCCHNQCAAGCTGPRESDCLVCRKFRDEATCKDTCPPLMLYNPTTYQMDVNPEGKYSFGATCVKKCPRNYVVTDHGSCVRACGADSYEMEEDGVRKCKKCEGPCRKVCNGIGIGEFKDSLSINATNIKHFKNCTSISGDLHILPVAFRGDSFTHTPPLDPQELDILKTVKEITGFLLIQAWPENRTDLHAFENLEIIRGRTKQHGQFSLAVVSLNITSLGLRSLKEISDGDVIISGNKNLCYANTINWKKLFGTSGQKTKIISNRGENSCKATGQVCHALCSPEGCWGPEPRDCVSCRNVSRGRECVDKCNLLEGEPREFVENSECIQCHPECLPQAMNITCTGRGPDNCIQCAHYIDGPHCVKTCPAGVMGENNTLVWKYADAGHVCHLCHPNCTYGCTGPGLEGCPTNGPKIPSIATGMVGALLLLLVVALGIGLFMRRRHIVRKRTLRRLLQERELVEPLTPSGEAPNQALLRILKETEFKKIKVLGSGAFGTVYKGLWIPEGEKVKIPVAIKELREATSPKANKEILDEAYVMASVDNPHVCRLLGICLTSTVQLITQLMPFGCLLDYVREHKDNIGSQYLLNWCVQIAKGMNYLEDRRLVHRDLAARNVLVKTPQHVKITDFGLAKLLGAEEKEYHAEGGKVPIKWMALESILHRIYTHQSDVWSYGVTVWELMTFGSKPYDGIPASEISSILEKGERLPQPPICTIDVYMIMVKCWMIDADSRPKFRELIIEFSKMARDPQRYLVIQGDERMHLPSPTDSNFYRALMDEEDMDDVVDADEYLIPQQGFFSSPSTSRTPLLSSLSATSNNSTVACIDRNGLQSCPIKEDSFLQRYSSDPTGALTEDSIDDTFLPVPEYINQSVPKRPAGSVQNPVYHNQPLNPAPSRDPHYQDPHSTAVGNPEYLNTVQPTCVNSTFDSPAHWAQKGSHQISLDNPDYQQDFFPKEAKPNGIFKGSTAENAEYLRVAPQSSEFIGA
# Sequence of Insulin receptor (Homo sapiens) (P06213 28-758 limits assumed): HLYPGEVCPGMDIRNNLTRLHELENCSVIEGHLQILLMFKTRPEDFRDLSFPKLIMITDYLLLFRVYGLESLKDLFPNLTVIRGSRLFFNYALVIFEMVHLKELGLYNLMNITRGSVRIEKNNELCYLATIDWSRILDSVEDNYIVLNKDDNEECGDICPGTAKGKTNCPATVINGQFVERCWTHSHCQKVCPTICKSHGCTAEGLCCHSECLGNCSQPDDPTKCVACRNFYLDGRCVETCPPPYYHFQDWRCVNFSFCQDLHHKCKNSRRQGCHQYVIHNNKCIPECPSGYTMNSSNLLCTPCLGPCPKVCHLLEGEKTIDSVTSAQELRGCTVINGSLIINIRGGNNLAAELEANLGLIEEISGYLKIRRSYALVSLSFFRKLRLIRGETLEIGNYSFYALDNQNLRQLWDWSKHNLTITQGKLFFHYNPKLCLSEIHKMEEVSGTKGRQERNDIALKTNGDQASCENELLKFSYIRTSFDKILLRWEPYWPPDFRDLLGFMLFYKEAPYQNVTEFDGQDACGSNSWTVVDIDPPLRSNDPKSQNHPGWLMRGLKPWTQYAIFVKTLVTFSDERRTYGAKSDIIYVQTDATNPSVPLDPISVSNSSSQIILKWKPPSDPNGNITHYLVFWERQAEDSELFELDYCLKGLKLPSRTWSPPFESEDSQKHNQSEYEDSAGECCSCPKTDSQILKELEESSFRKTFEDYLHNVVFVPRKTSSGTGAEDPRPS
# Sequence of Insulin receptor (Homo sapiens) (P06213 763-1382 limits assumed): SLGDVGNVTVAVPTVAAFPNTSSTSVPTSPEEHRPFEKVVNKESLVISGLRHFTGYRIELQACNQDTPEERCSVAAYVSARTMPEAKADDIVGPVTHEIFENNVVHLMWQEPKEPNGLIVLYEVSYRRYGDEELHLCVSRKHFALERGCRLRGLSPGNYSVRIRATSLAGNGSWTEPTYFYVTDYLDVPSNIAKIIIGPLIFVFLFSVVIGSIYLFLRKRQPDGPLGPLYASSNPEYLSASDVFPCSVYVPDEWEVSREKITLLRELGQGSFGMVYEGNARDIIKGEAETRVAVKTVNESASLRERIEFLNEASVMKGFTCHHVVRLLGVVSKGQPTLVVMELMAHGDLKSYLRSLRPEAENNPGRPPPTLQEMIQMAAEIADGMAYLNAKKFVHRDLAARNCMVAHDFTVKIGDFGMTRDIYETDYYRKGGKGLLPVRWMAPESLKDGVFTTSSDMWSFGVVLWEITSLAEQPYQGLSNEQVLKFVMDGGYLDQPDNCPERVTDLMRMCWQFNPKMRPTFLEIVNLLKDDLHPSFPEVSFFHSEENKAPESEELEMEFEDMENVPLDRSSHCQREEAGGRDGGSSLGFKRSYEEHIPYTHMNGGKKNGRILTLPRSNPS
# Sequence of Tyrosine-protein kinase BTK (Homo sapiens) (Q06187 whole entry): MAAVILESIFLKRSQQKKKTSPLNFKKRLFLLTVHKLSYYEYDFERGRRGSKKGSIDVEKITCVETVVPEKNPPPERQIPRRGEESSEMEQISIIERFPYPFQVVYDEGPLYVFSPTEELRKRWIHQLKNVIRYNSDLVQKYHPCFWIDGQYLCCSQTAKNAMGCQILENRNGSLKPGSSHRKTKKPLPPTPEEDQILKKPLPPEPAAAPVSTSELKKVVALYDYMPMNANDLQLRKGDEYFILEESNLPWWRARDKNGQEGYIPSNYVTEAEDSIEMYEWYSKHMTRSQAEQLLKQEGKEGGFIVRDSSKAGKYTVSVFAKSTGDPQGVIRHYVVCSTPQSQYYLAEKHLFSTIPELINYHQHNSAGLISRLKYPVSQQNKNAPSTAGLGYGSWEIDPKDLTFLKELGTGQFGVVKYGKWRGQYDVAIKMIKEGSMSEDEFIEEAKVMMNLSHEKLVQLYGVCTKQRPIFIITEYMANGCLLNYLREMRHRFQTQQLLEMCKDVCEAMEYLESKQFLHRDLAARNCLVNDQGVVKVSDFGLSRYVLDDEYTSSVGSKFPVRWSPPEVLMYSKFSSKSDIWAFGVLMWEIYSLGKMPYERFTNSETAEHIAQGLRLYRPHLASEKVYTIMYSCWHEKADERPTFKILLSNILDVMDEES
smiles,measurement,setting,value
C=CC(=O)Nc1cc(Nc2ncc(Br)c(Nc3ccc4c(c3)CCC4)n2)c(OC)cc1N1CCN(C)CC1,Vd,[1],4.83 L/kg
same,inhibition,[2],Active
same,inhibition,[3],Dose-Dependent Effect
same,half-life,[4],5.17 h
same,inhibition in vivo at 15 mg/kg,[5],61%
same,inhibition,[6],Active
same,inhibition,[7],Dose-Dependent Effect
same,F,[8],35.58%
same,IC50,[9],2.6 µM
same,clearance,[10],15.9 mL/min/kg
same,Activity,[11],Non-Toxic
same,Cmax,[12],452 ng/mL
same,Activity,[13],Non-Toxic
same,Activity,[14],Active
same,inhibition,[15],Active
same,inhibition,[16],Active
same,Activity,[17],Non-Toxic
same,inhibition,[18],Dose-Dependent Effect
same,IC50,[19],0.0032 µM
same,AUC,[20],35.58 ng·h/mL
same,inhibition,[21],inactive
same,half-life,[22],3.54 h
same,AUC,[23],1052 ng·h/mL
same,inhibition in vivo at 30 mg/kg,[24],77%
same,IC50,[25],0.276 µM
same,Activity,[26],Non-Toxic
same,inhibition,[27],Active
same,IC50,[28],0.203 µM
same,inhibition,[29],Active
same,Cmax,[30],407 ng/mL
same,Activity,[31],Non-Toxic
